From ChEMBL document CHEMBL3421607, “Design, synthesis and antibacterial activity of cinnamaldehyde derivatives as inhibitors of the bacterial cell division protein FtsZ” (Eur J Med Chem, 2015)
Converted amounts (≈) assume the structure as drawn.

How the values were obtained:
Escherichia coli [1] = experiment: Antibacterial activity against Escherichia coli; type: functional
In short: (§1)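 NCCLS tube-dilution MIC using B. subtilis ATCC9372 and E. coli ATCC25922. Strains were grown on Mueller Hinton agar at 37°C for 24 h. […] Tubes were incubated at 37°C for 24 h, and the MIC was read as the last tube without turbidity.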

Bacillus subtilis [2] = experiment: Antibacterial activity against Bacillus subtilis; type: functional; in short: as §1
Pseudomonas aeruginosa [3] = experiment: microbe, parasite or virus in culture; type: functional; conditions: ATCC 27853, 5 h
Staphylococcus aureus [4] = experiment: Antibacterial activity against penicillin-resistant Staphylococcus aureus clinical isolates after 24 hrs by broth microdilution method; type: functional
Bacillus subtilis [5] = experiment: microbe, parasite or virus in culture; type: functional; conditions: ATCC 9372, 24 h
Streptococcus pyogenes [6] = experiment: Antibacterial activity against penicillin-susceptible Streptococcus pyogenes clinical isolates after 24 hrs by broth microdilution method; type: functional
Streptococcus pyogenes [7] = experiment: Antibacterial activity against penicillin-resistant Streptococcus pyogenes clinical isolates after 24 hrs by broth microdilution method; type: functional
Escherichia coli [8] = experiment: microbe, parasite or virus in culture; type: functional; conditions: ATCC 25922, 24 h
Staphylococcus aureus [9] = experiment: microbe, parasite or virus in culture; type: functional; conditions: ATCC 25923, 24 h
[10] = target: T1, Cell division protein FtsZ (Escherichia coli K-12) (UniProt P0A9A6); experiment: (§2) Inhibition of Escherichia coli ATCC 25922 recombinant N-His6-tagged FtsZ polymerization expressed in Escherichia coli BL21(DE3) incubated for 15 mins prior to GTP addition measured after 390 mins by malachite green staining-based GTPase assay; conditions: in the assay text read “30 mins” for “390 mins”
T1 sequence (whole entry): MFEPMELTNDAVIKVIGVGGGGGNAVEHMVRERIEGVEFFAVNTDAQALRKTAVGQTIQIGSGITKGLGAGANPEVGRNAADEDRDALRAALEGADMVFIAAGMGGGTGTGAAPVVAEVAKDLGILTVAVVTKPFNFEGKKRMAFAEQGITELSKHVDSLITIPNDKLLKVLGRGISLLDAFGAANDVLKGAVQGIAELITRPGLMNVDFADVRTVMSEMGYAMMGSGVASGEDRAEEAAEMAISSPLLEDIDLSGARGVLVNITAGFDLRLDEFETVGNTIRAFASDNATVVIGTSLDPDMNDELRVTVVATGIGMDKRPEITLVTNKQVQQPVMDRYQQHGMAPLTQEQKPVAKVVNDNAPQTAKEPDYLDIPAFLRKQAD
In short: (§3)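 Purified N-His6 E. coli FtsZ (10 µM) in 50 mM MES, 5 mM MgCl2, 50 mM KCl, pH 6.5 with compound at varying concentrations (2% DMSO), preincubated 15 min at room temperature. 50 μM GTP then added for 30 min at 37°C. Released phosphate measured by Malachite Green reagent (20% v/v) at A620, background-subtracted and read against a phosphate standard curve.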

Staphylococcus aureus [11] = experiment: microbe, parasite or virus in culture; type: functional; conditions: ATCC 29213, 24 h
[12] = tested on: Staphylococcus epidermidis; experiment: Antibacterial activity against penicillin-resistant Staphylococcus epidermidis clinical isolates after 24 hrs by broth microdilution method; type: functional
Escherichia coli [13] = experiment: microbe, parasite or virus in culture; type: functional; conditions: ATCC 25922, 5 h
Pseudomonas aeruginosa [14] = experiment: microbe, parasite or virus in culture; type: functional; conditions: ATCC 27853, 24 h
[15] = target: T1, Cell division protein FtsZ (Escherichia coli K-12); experiment: Inhibition of Escherichia coli ATCC 25922 recombinant N-His6-tagged FtsZ polymerization expressed in Escherichia coli BL21(DE3) by light scattering assay
In short: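 E. coli FtsZ (N-His6, expressed in BL21(DE3), Ni-affinity purified) at 12 µM in 50 mM MES, 5 mM MgCl2, 50 mM KCl, pH 6.5 with compound at various concentrations, 2% DMSO, 30°C. Right-angle light scattering at 400 nm (excitation and emission). 120 s baseline, then polymerization started with 2 mM GTP and followed for 2000 s.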

Bacillus subtilis [16] = experiment: microbe, parasite or virus in culture; type: functional; conditions: ATCC 9372, 5 h
Staphylococcus aureus [17] = experiment: microbe, parasite or virus in culture; type: functional; conditions: ATCC 25923, 5 h
[18] = tested on: Staphylococcus epidermidis; experiment: Ratio of curcumin MIC to compound MIC for Staphylococcus epidermidis; type: functional
[19] = tested on: Staphylococcus epidermidis; experiment: Ratio of cinnamic acid MIC to compound MIC for Staphylococcus epidermidis; type: functional
[20] = tested on: Staphylococcus epidermidis; experiment: Ratio of ciprofloxacin MIC to compound MIC for Staphylococcus epidermidis; type: functional
[21] = target: T2, Cell division protein FtsZ (Escherichia coli K-12, UniProt P0A9A6); experiment: as §2; conditions: in the assay text read “30 mins” for “390 mins”; in short: as §3
T2 sequence (P0A9A6 whole entry): T1 sequence (whole entry)

Staphylococcus aureus [22] = experiment: Ratio of cinnamic acid MIC to compound MIC for penicillin-susceptible Staphylococcus aureus ATCC 25923; type: functional
Staphylococcus aureus [23] = experiment: Ratio of ciprofloxacin MIC to compound MIC for penicillin-susceptible Staphylococcus aureus ATCC 25923; type: functional
Staphylococcus aureus [24] = experiment: Ratio of curcumin MIC to compound MIC for penicillin-susceptible Staphylococcus aureus ATCC 25923; type: functional

Structure (SMILES) | MIC (Pseudomonas aeruginosa [3]) [µg/mL] | MIC (Staphylococcus aureus [4]) [µg/mL] | MIC (Bacillus subtilis [5]) [µg/mL] | MIC (Streptococcus pyogenes [6]) [µg/mL] | MIC (Streptococcus pyogenes [7]) [µg/mL] | MIC (Escherichia coli [8]) [µg/mL] | MIC (Staphylococcus aureus [9]) [µg/mL] | MIC (Staphylococcus aureus [11]) [µg/mL] | MIC [12] [µg/mL] | MIC (Escherichia coli [13]) [µg/mL] | MIC (Pseudomonas aeruginosa [14]) [µg/mL] | MIC (Bacillus subtilis [16]) [µg/mL] | MIC (Staphylococcus aureus [17]) [µg/mL] | other results
O=C/C=C/c1ccccc1 |  |  |  |  |  |  |  |  |  |  |  |  |  | MIC (Escherichia coli [1]): 1000 µg/mL (≈ 7570 µM); MIC (Bacillus subtilis [2]): 500 µg/mL (≈ 3780 µM)
Cc1nc2ccccc2n1C(=O)/C=C/c1ccc(Cl)cc1 | > 128 | 64 (≈ 216 µM) | 128 (≈ 431 µM) | 32 (≈ 108 µM) | 8 (≈ 27 µM) | 128 (≈ 431 µM) | 8 (≈ 27 µM) | > 128 | 16 (≈ 53.9 µM) | > 128 | 128 (≈ 431 µM) | > 128 | 0.5 (≈ 1.68 µM) | inhibition [10]: Dose-dependent effect; inhibition [15]: Dose-dependent effect
Cc1nc2ccccc2n1C(=O)/C=C/c1ccc([N+](=O)[O-])cc1 | > 128 | 128 (≈ 417 µM) | 128 (≈ 417 µM) | 64 (≈ 208 µM) | 16 (≈ 52.1 µM) | 128 (≈ 417 µM) | 16 (≈ 52.1 µM) | > 128 | 128 (≈ 417 µM) | > 128 | 128 (≈ 417 µM) | > 128 | 0.5 (≈ 1.63 µM) | 
CCCCCCNC(=O)/C=C/c1ccc(Cl)cc1Cl | > 128 | > 128 | > 128 | 128 (≈ 426 µM) | > 128 | > 128 | > 128 | > 128 | > 128 | > 128 | > 128 | 128 (≈ 426 µM) | > 128 | 
COc1cc(/C=C/C(=O)n2c(C)nc3ccccc32)cc(OC)c1OC | > 128 | > 128 | > 128 | 128 (≈ 363 µM) | 128 (≈ 363 µM) | 128 (≈ 363 µM) | > 128 | > 128 | 128 (≈ 363 µM) | > 128 | > 128 | > 128 | 64 (≈ 182 µM) | 
O=C(/C=C/c1ccc(Cl)cc1Cl)N1CCOCC1 | > 128 | > 128 | > 128 | > 128 | 128 (≈ 447 µM) | 128 (≈ 447 µM) | > 128 | > 128 | 64 (≈ 224 µM) | > 128 | 128 (≈ 447 µM) | > 128 | > 128 | 
COc1ccc(NC(=O)/C=C/c2ccc(Cl)cc2Cl)cc1 | > 128 | > 128 | > 128 | 128 (≈ 397 µM) | 128 (≈ 397 µM) | > 128 | > 128 | > 128 | > 128 | > 128 | > 128 | > 128 | > 128 | 
Cc1nc2ccccc2n1C(=O)/C=C/c1ccc(F)cc1 | > 128 | 64 (≈ 228 µM) | 128 (≈ 457 µM) | 128 (≈ 457 µM) | 64 (≈ 228 µM) | 128 (≈ 457 µM) | 16 (≈ 57.1 µM) | > 128 | 16 (≈ 57.1 µM) | > 128 | 128 (≈ 457 µM) | > 128 | 0.5 (≈ 1.78 µM) | inhibition [10]: Dose-dependent effect; inhibition [15]: Dose-dependent effect
Cc1nc2ccccc2n1C(=O)/C=C/c1ccccc1Cl | 128 (≈ 431 µM) | 64 (≈ 216 µM) | 128 (≈ 431 µM) | > 128 |  | 128 (≈ 431 µM) | 32 (≈ 108 µM) | 128 (≈ 431 µM) | 4 (≈ 13.5 µM) | 128 (≈ 431 µM) | 128 (≈ 431 µM) | > 128 | 16 (≈ 53.9 µM) | Ratio [18]: >32; Ratio [19]: >32; Ratio [20]: >32
CCCNC(=O)/C=C/c1ccc(Cl)cc1Cl [3-(2,4-DICHLOROPHENYL)-N-PROPYLACRYLAMIDE] | > 128 | > 128 | > 128 | 128 (≈ 496 µM) | > 128 | 128 (≈ 496 µM) | > 128 | > 128 | > 128 | > 128 | 128 (≈ 496 µM) | 32 (≈ 124 µM) | 64 (≈ 248 µM) | 
COc1ccc(/C=C/C(=O)n2c(C)nc3ccccc32)cc1OC | > 128 | > 128 | > 128 | 64 (≈ 199 µM) | 64 (≈ 199 µM) | 128 (≈ 397 µM) | > 128 | > 128 | > 128 | 128 (≈ 397 µM) | 128 (≈ 397 µM) | > 128 | 64 (≈ 199 µM) | 
Cc1nc2ccccc2n1C(=O)/C=C/c1ccc(Cl)cc1Cl | > 128 | 16 (≈ 48.3 µM) | 128 (≈ 386 µM) | > 128 | 64 (≈ 193 µM) | 128 (≈ 386 µM) | 4 (≈ 12.1 µM) | > 128 | 4 (≈ 12.1 µM) | > 128 | 128 (≈ 386 µM) | > 128 | 1 (≈ 3.02 µM) | Ratio [18]: >32; inhibition [10]: Dose-dependent effect; IC50 [21]: 90.6 µM; Ratio [19]: >32; inhibition [15]: Dose-dependent effect; Ratio [20]: >32
Cc1nc2ccccc2n1C(=O)/C=C/c1ccccc1 | > 128 | 64 (≈ 244 µM) | 128 (≈ 488 µM) | 128 (≈ 488 µM) | 128 (≈ 488 µM) | 128 (≈ 488 µM) | 4 (≈ 15.2 µM) | > 128 | 32 (≈ 122 µM) | > 128 | 128 (≈ 488 µM) | > 128 | 0.25 (≈ 0.953 µM) | Ratio (Staphylococcus aureus [22]): >512; Ratio (Staphylococcus aureus [23]): >512; Ratio (Staphylococcus aureus [24]): >512
